Experimental data taken from ChEMBL document CHEMBL1157207, “Synthesis of 3,5-bis(2-indolyl)pyridine and 3-[(2-indolyl)-5-phenyl]pyridine derivatives as CDK inhibitors and cytotoxic agents” (Bioorg Med Chem, 2008).
pIC50: −log10 of the molar value.

What was measured:
CCRF-CEM = assay: Cytotoxicity against human CEM cells; format: functional, cell-based
Procedure, shortened: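 CEM human leukaemia cells kept in RPMI 1640 with 10% FBS, 2 mM glutamine, penicillin/streptomycin, 37 °C, 5% CO2. Exponentially growing cells seeded at 2×10^4 per well with various drug concentrations, 72 h at 37 °C; tetrazolium dye (CellTiter 96 AQueous One) then added for 2 h, absorbance read at 492 nm. IC50 averaged from two experiments.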

[1] = Inhibition of pig brain GSK3alpha/beta; parameters: species or system Sus scrofa
Procedure, shortened: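 GSK-3α/β purified from porcine brain, diluted 1/100 in 1 mg/ml BSA, 10 mM DTT. Assayed in buffer A (pH 7.5, with heparin) with GS-1 peptide (5 µl of 40 µM) as substrate and 15 µM [γ-33P]ATP, 30 µl final, 30 min at 30 °C. Detection by P81 phosphocellulose paper binding, phosphoric acid washes, scintillation counting. IC50 averaged from two experiments; DMSO controls.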

[2] = Inhibition of starfish CDK1/cyclin B; parameters: species or system Marthasterias glacialis
Procedure, shortened: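 CDK1/cyclin B taken from M-phase starfish (Marthasterias glacialis) oocytes and affinity-purified on p9CKShs1-sepharose beads, eluted with free p9CKShs1. Assayed in buffer C with 1 mg/ml histone H1 and 15 µM [γ-33P]ATP, 30 µl final, 10 min at 30 °C. Detection by P81 phosphocellulose paper binding and scintillation counting. IC50 averaged from two experiments.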

[3] = Inhibition of recombinant CDK5/p25 expressed in Escherichia coli
Procedure, shortened: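 Recombinant CDK5 and p25 expressed in E. coli as GST fusions, purified on glutathione-agarose and mixed in equal amounts. Assayed in buffer C with 1 mg/ml histone H1 and 15 µM [γ-33P]ATP, 30 µl final, 10 min at 30 °C. Detection by P81 phosphocellulose paper binding and scintillation counting. IC50 averaged from two experiments.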

`Oc1ccc(-c2cncc(-c3cc4cc(O)ccc4[nH]3)c2)cc1` gave a pIC50 (CCRF-CEM) of 4.84, a pIC50 [1] of 4.40 and a pIC50 [2] of 6.51. The pIC50 [3] was 5.82.

For `CN(C)CCn1c(-c2cncc(-c3cc4cc(O)ccc4n3CCN(C)C)c2)cc2cc(O)ccc21`, the pIC50 (CCRF-CEM) was 4.83, the pIC50 [1] was < 5.00 and the pIC50 [2] was < 5.00.

In the case of `Oc1ccc(-c2cncc(-c3cc4ccccc4[nH]3)c2)cc1`, the pIC50 (CCRF-CEM) was 5.33, the pIC50 [1] was < 4.00 and the pIC50 [2] was 6.15. For the same compound, the pIC50 [3] was 6.05.

Compound `CN(C)CCCOc1ccc(-c2cncc(-c3cc4cc(O)ccc4[nH]3)c2)cc1` has a pIC50 (CCRF-CEM) of 5.27, a pIC50 [1] of 5.42 and a pIC50 [2] of 5.72. For the same compound, the pIC50 [3] was 5.30.

For `Oc1ccc2[nH]c(-c3cncc(-c4cc5cc(O)ccc5[nH]4)c3)cc2c1`, the pIC50 (CCRF-CEM) was 5.10, the pIC50 [1] was 4.52 and the pIC50 [2] was 6.27. It also gave a pIC50 [3] of 5.92.

Compound `CN(C)CCCOc1ccc(-c2cncc(-c3cc4ccccc4[nH]3)c2)cc1` has a pIC50 (CCRF-CEM) of 5.27, a pIC50 [1] of 4.51 and a pIC50 [2] of 6.05. For the same compound, the pIC50 [3] was 6.00.

In the case of `CN(C)CCCn1c(-c2cncc(-c3cc4cc(O)ccc4n3CCCN(C)C)c2)cc2cc(O)ccc21`, the pIC50 (CCRF-CEM) was 4.95, the pIC50 [1] was < 5.00 and the pIC50 [2] was < 5.00.

`CN(C)CCOc1ccc(-c2cncc(-c3cc4ccccc4[nH]3)c2)cc1` gave a pIC50 (CCRF-CEM) of 5.04, a pIC50 [1] of 5.32 and a pIC50 [2] of 5.60. The pIC50 [3] was 5.51.

In the case of `CN(C)CCCOc1ccc(-c2cncc(-c3cc4ccccc4n3CCCN(C)C)c2)cc1`, the pIC50 (CCRF-CEM) was 5.38, the pIC50 [1] was < 5.00 and the pIC50 [2] was < 5.00.

In the case of `CN(C)CCCn1c(-c2cncc(-c3cc4cc(O)ccc4[nH]3)c2)cc2cc(O)ccc21`, the pIC50 (CCRF-CEM) was 4.85, the pIC50 [1] was < 5.00 and the pIC50 [2] was < 5.00.

With `CN(C)CCn1c(-c2cncc(-c3cc4cc(O)ccc4[nH]3)c2)cc2cc(O)ccc21` the pIC50 (CCRF-CEM) was 5.24, the pIC50 [1] was < 5.00 and the pIC50 [2] was < 5.00.

For `CN(C)CCCOc1ccc(-c2cncc(-c3cc4cc(O)ccc4n3CCCN(C)C)c2)cc1`, the pIC50 (CCRF-CEM) was 4.90, the pIC50 [1] was < 5.00 and the pIC50 [2] was < 5.00.

In the case of `CN(C)CCOc1ccc(-c2cncc(-c3cc4ccccc4n3CCN(C)C)c2)cc1`, the pIC50 (CCRF-CEM) was 5.10, the pIC50 [1] was < 5.00 and the pIC50 [2] was < 5.00.

With `CN(C)CCOc1ccc(-c2cncc(-c3cc4cc(O)ccc4n3CCN(C)C)c2)cc1` the pIC50 (CCRF-CEM) was 4.50, the pIC50 [1] was < 5.00 and the pIC50 [2] was < 5.00.

`CN(C)CCOc1ccc(-c2cncc(-c3cc4cc(O)ccc4[nH]3)c2)cc1` gave a pIC50 (CCRF-CEM) of 4.91, a pIC50 [1] of 5.34 and a pIC50 [2] of 5.44. It also gave a pIC50 [3] of 5.17.
